Test results published in ChEMBL document CHEMBL4513216, “Probing the Open Global Health Chemical Diversity Library for Multistage-Active Starting Points for Next-Generation Antimalarials” (ACS Infect Dis, 2020).

Experiment: Toxicity liver stage against HepG2, at 10uM
Type: cell-based
Design: test concentration 10 uM, cell line HepG2-A16-CD81EGFP
Conditions: human, HepG2-A16-CD81EGFP cells; read-out: INHIBITION
Procedure, shortened: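 Uninfected HepG2-A16-CD81EGFP cells, 3 × 10^3 per well, 1536-well, plated on prespotted compound at 10 μM final, parasite-free screening media added to match infected plates; puromycin 10 μM positive, DMSO 0.5% negative; run in parallel with 48 h PbLuc assay at 37 °C, 5% CO2; viability by CellTiter-Glo luminescence, normalized to controls.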

Structure (SMILES)	cytotoxicity at 10 µM [%]
CN(C(=O)c1ccco1)c1nc2c(s1)CCCC2	13.7
O=C(NCc1cccnc1)[C@H]1CN2CCC1C[C@@H]2Cn1cc(CO)nn1 (stereo partly specified)	-0.843
CN(C)C(=O)CO[C@H]1COCCN(C2CCOCC2)C1	3.64
CCCOc1cc(C)c2c(c1C)C[C@H]([C@H](C)C(=O)O)CC2	-4.19
c1cnc2c(c1)nc1n2[C@@H](CNCc2nccs2)COC1	-2.66
COc1ccc(CN2CCOC[C@H](OCC(=O)N(C)C)C2)cc1	0.552
COc1ccc(C2CCCN2C(=O)c2cc(C(C)C)on2)cc1 (stereo unspecified)	0.462
CN(C)C(=O)c1cc2ncc(C(=O)NC3CCCC3)cc2n1C	-2.63
Cc1csc2cc(C(=O)NC3CCCC3)cnc12	3.13
Cc1cccc2c1ccn2CCC(=O)Nc1c2c(nn1C)CSC2	3.03
Cn1cc(C2SCC(=O)Nc3c2c(=O)[nH]n3C2CCOCC2)cn1 (stereo unspecified)	-0.348
CN(C)c1cccc(C(=O)NCC(O)c2cccs2)c1 (stereo unspecified)	16.6
O=C(NCCC(O)c1ccco1)c1ccccc1Br (stereo unspecified)	0.957
COc1ncccc1C(=O)NCCn1cnc(C)cc1=O	-0.37
COc1cccc2sc(N3CC(OC(C)=O)C3)nc12	-6.67
CN(C)CCN1C[C@@H]2OCCN(Cc3cnn(C)c3)[C@@H]2C1	-140
Cc1cnc(N2Cc3nccn3CC(Cn3nc(C)nc3C)C2)nc1 (stereo unspecified)	-144
CCS(=O)(=O)N1CCc2cc(C(=O)NC)c(NCC3CC3)nc2CC1	1.88
Cn1cc(C2CC3(CCN(C(=O)c4ccsc4)CC3)NC2=O)cn1 (stereo unspecified)	-3.7
O=C1CC(c2ccc(F)cc2)Cc2[nH]c(=O)c(C(=O)O)cc21 (stereo unspecified)	-3.65
O=C1CC(c2ccc(C(=O)O)cc2)c2ncn(-c3ccc(Cl)cc3)c2N1 (stereo unspecified)	-2.14
Cc1ccc(-c2cc(C)nc(C3CCCN3S(C)(=O)=O)n2)cc1 (stereo unspecified)	-8.27
COCCNc1nnc(-c2ccc(C)nc2)s1	-8.55

Structure (SMILES)	cytotoxicity at 10 µM [%]
CN(C)c1cc(C2CCCN2C(=O)c2ccc(=O)n(C)c2)ccn1 (stereo unspecified)	-23.9
COCCOCC(=O)N1C[C@@H]2CC[C@H](Oc3cccc(F)c3)[C@@H]2C1	-26
Cc1c(C2CCCN(C(=O)c3cccnc3)C2)n2c(nc1=O)CCC2 (stereo unspecified)	-17.1
CN1CCCN(S(=O)(=O)c2cnn(C)c2)c2cc(Cl)ccc21	7.41
CCN(Cc1ccc(C#N)cc1F)C(=O)CN(C)CC(N)=O	7.52
CC(Nc1c(F)cc(C#N)cc1F)c1cccc(S(N)(=O)=O)c1 (stereo unspecified)	-4.34
COC(=O)c1ccc(C(=O)NCc2ccco2)nc1	-3.73
COC(=O)C1CN(Cc2cc(F)ccc2Br)CCO1 (stereo unspecified)	-5.51
Cc1ccc(CNc2ccn(CCC(N)=O)n2)c(Br)c1	-1.65
O=C(Cn1cnc2ccsc2c1=O)c1ccc2c(c1)OCCO2	3.1
O=C(NCc1ccc(-n2cncn2)nc1)N(CC1CCOC1)C1CC1 (stereo unspecified)	1.74
COCc1ccccc1C(=O)NCC(O)c1ccccc1F (stereo unspecified)	-3.67
COc1cc(CNC(=O)Nc2nncs2)ccc1O	-6.29
Cc1nc2n(n1)CC(NCc1nc(C)c(C)o1)CC2 (stereo unspecified)	-0.925
COCCOc1ccc(NC(=O)N(CC2CCOC2)C2CC2)cn1 (stereo unspecified)	-1.29
O=C(NCCN1CCOCC1)NCc1cccnc1-n1cccn1	-2.22
Cc1ccccc1C1CCN(C(=O)CCNC(=O)C(C)(C)C)C1 (stereo unspecified)	-5.47
CS(=O)(=O)N1CCN(Cc2c(O)ccc3oc4c(c23)CCCC4)CC1	1.01
NC(=O)C1CN(Cc2c(O)ccc3oc4c(c23)CCCC4)CCO1 (stereo unspecified)	4.48
Cc1nc(CN2CCN(C(=O)CC(C)(C)c3ccccc3)CC2)no1	-1.96
CC(NC(=O)N(C)Cc1ccc2c(c1)OCCO2)c1nncn1C (stereo unspecified)	-2.25
Cc1cc(NC(=O)NCCc2ccccc2)n(C)n1	-9.19
Cc1nn(C)c(N(C)C)c1CNCc1cccnc1N1CCOCC1	-141

Structure (SMILES)	cytotoxicity at 10 µM [%]
CC1CCC(NC(=O)Nc2ccc(CC(=O)N(C)C)cc2)CC1 (stereo unspecified)	3.85
C1CN(c2nc(C3CC3)ns2)CCO1	-2.4
CCc1ccc(C(=O)Nc2ccc(CC3CC(=O)NC3=O)cc2)s1 (stereo unspecified)	-0.95
CCC(=O)N1CSCC1C(=O)N(C)CCc1ccccc1 (stereo unspecified)	19.5
CCNC(=O)NC1CCCN(c2ccc(C)cc2)C1=O (stereo unspecified)	0.732
CN(CCO)C(=O)Nc1ccn(-c2cccc(C(F)(F)F)c2)n1	4.16
CCC(C)n1cnc(S(=O)(=O)N(Cc2cccnc2)C(C)C)c1 (stereo unspecified)	0.075
O=C(CN1CCCc2c(F)cc(Br)cc21)N1CCN(C(=O)C2CC2)CC1	-5.06
CN(C)S(=O)(=O)N1CCC(OCCCc2ccccc2)C1 (stereo unspecified)	0.696
COCc1noc(Cc2cc(Cl)c3c(c2)OCCCO3)n1	0.583
COc1cccc(-c2nnn(C3CCN(CC(F)(F)F)C3=O)n2)c1 (stereo unspecified)	3.34
Cc1cc(Cl)c(C)c(S(=O)(=O)N2CCN(Cc3ccncc3)CC2)c1Cl	1.76
CC(C)Oc1cc(N2CCC(C(N)=O)CC2)nc(N)n1	2.96
CN(C)CCNC(=O)c1ccc(OC2CCN(CC3CC3)CC2)c(Cl)c1	-6.26
c1ccc(C2CN(c3ncnc4[nH]cnc34)CCO2)cc1 (stereo unspecified)	9.42
CN(C)CCNc1cc(-c2ncccc2C(F)(F)F)c2cc[nH]c2n1	7.2
Cc1cccnc1CN1CCN(Cc2ccc(-c3cc[nH]n3)o2)CC1	-3.57
Cn1nnnc1SCCNC(=O)C1CCN(C(=O)C2CCC2)CC1	-3.22
CCCc1cc(C(=O)NCCC2=CCCCC2)[nH]n1	-51.8
Nc1nc2c(c(NCc3ccncc3)n1)CCCC2	4.56
COc1ccc(CCN)cc1-c1ccc(C(N)=O)cc1	3.23
COc1ccccc1Oc1ncccc1CNC(=O)C(O)C(F)(F)F (stereo unspecified)	-3.37
O=C(c1n[nH]c2c1CCC2)N1CCCC1c1nc(-c2ccccc2)no1 (stereo unspecified)	6.43

Structure (SMILES)	cytotoxicity at 10 µM [%]
CS(=O)(=O)N1CCN(C(=O)c2ccco2)[C@H]2CS(=O)(=O)C[C@H]21	-6.69
Cc1nn(C)c(C)c1CN(Cc1cccn1-c1cccnc1)C(C)C	-3.16
CCC(CC)n1nc(C)cc1NC(=O)C1CCOC1 (stereo unspecified)	-5.15
OCc1cn([C@@H]2c3ccccc3C3(CCNCC3)[C@H]2O)nn1	-3.45
CCn1c(CN2CCCC2)nnc1C1CCN(Cc2ccncc2)CC1	-0.384
CSCC(=O)N[C@H]1CN(CC2CCOCC2)C[C@@H]1c1ccccc1	-3.97
Cc1ccccc1-c1noc(C2CC(C(C)C)=NO2)n1 (stereo unspecified)	-14.6
CNC(=O)C1CCN(C(=O)c2coc(COc3ccc(OC)cc3)n2)C1 (stereo unspecified)	-1.74
COc1ccccc1Oc1ncccc1CNC(=O)C1(C)CCCNC1 (stereo unspecified)	-2.56
O=C(CCc1ccsc1)N1CCC(n2cc(CO)nn2)CC1	-3.37
O=C1NCC2(CCCN(C(=O)Nc3cccc(-c4cscn4)c3)CC2)O1 (stereo unspecified)	-4.54
CC(=O)C1(c2ccccc2)CCN(C(=O)CC2CNCCO2)CC1 (stereo unspecified)	-4.46
NC(=O)CNC(=O)c1cc(Cn2cnc3ccccc32)[nH]n1	-4.2
O=S1(=O)COCCN1CCOc1ccc(F)cc1	-0.505
COc1cc(CNC(c2ccccc2)c2nccn2C)cc(OC)c1 (stereo unspecified)	-6.69
COCc1ccccc1C(=O)N1CCCC1Cn1nc(C)cc1C (stereo unspecified)	-3.98
COc1c(CNC2CCOc3c(Cl)cccc32)c(C(C)C)nn1C (stereo unspecified)	2.25
NC(=O)C1CCN(C(=O)c2ccn(-c3ccc(F)cc3)n2)CC1	-1.34
Cn1ccc2c(C(=O)N3CCCC(c4nnc[nH]4)C3)cccc21 (stereo unspecified)	1.92
Cc1nn(C)c(N(C)C)c1CNCCCNS(C)(=O)=O	-5.98
Cc1ccc(CNC2CCCN(Cc3noc(C4CC4)n3)C2)s1 (stereo unspecified)	-6.01
CCc1ccc(C(C)NC(=O)N2CCC(n3cncn3)CC2)cc1 (stereo unspecified)	-8.18
OC(CN1CCC(c2ccn[nH]2)CC1)c1ccccc1F (stereo unspecified)	-25.5

Structure (SMILES)	cytotoxicity at 10 µM [%]
CCCc1n[nH]c(C2CN(CCNS(C)(=O)=O)CCO2)n1 (stereo unspecified)	-0.975
CC(=O)NCCNC(=O)c1cnc(-c2ccc(C)cc2C)s1	-7.95
CN1CCC/C1=N\S(=O)(=O)c1ccc(NC(=O)c2ccco2)cc1	4.56
CNS(=O)(=O)c1ccc(CNC(=O)NCC2CCC2)cc1	6.26
CC(=O)Nc1nc(C(=O)NC(C)c2ccc(C#N)cc2)cs1 (stereo unspecified)	-10.5
O=C(Cc1cccc2cccnc12)N1CCCN(c2cccnn2)CC1	-5.1
Cc1ncsc1C(=O)N1CCC(Nc2cccnn2)CC1	-1.89
Cn1cnc2c(N3CCOCC3)nc(C3CCNCC3)cc21	2.98
CCOC(=O)[C@]12CCCN(Cc3ccsc3)C[C@H]1CN(CCOC)C2	-127
CN1CCN(C(=O)Cc2ccc(F)cc2)Cc2cccnc21	0.0773
CN(C)CCNC(=O)c1nc2c(o1)CN(C(=O)c1cccnc1)C2	0.109
COCCN1CC[C@H]2CN(Cc3ccc(C)s3)C[C@@H]2C1=O	-3.72
CO[C@@H]1CN(S(=O)(=O)c2cn(C)cn2)[C@@H]2CCCO[C@@H]21	-125
O=C([C@@H]1CC[C@@H]2[C@@H](CCN2Cc2cccs2)O1)N1CCCCO1	-2.33
O=C(NCCc1c[nH]c2ccccc12)C1CCC(Cn2cnnn2)CC1 (stereo unspecified)	-12.7
CCCn1nccc1NC(=O)CN1CCC[C@H]1CO	-1.8
O=C(c1ccc(=O)[nH]c1)N1C[C@H]2CC[C@@H](C1)N(Cc1ccccc1)C2	-100
O=C1NCC2=Nc3ccccc3NC(c3ccc(O)cc3)C12 (stereo unspecified)	3.63
O=C(C1CCC1)N1C[C@H]2CC[C@@H](C1)N(S(=O)(=O)c1cccnc1)C2	-3.65
